Screens from PubChem.
A selection: hits, their analogues and other compounds. The true share with any hit is near 3.4%.
M1 PAM – human M1 muscarinic receptor positive allosteric modulators, primary screen, CHO-K1 cells, Fluo-8 calcium fluorescence, 1536-well; Muscarinic acetylcholine receptor M1 (Homo sapiens), P11229; CHO-K1 hM1, ACh EC20; 0% = ACh EC20, 100% = maximal ACh; activation, % at 3 µM; 360,000 compounds, 0.088% hits; in the data active = activation above about 19%, passing the limit was not always enough
Target sequence (P11229 whole entry, looked up): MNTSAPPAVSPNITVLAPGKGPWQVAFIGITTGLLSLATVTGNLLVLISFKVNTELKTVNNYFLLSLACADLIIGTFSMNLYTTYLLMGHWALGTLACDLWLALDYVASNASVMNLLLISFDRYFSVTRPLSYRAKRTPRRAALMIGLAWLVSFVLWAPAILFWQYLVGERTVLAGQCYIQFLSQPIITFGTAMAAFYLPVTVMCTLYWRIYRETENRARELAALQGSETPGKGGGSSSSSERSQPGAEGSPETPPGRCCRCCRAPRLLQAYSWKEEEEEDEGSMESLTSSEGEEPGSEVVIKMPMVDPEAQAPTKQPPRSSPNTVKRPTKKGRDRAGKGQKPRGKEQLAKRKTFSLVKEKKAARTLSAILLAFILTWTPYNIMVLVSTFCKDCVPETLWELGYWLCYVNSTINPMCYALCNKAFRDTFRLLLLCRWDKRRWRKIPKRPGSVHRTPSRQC
TAAR1 antag – human TAAR1 antagonists, primary screen, Fluo-8 calcium fluorescence, CHO RD-HGA16 cells; inhibition, % at 3 µM; 360,000 compounds, 1.5% hits; Trace amine-associated receptor 1 (Homo sapiens), Q96RJ0; antagonist;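 active = inhibition above a per-plate cutoff, the mean inhibition of test compounds on that plate plus 3 SD, cut at about 49% in these data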
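Material: CHO RD-HGA16 cells bearing hTAAR1; compound dosing: one-point dosing, 3 µM nominal final; schedule: dye loading 75 min at 37 °C, then 30 min room temperature; measured by: calcium fluorescence with Fluo-8; control set: vehicle and agonist controls; replication: n of 1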
TAAR1 agonist – human TAAR1 agonists, primary screen, Fluo-8 calcium fluorescence, CHO RD-HGA16 cells; vehicle wells 0%, saturating PEA agonist 100%; 360,000 compounds, 0.99% hits; Trace amine-associated receptor 1 (Homo sapiens), Q96RJ0; activation, % at 3 µM; AID 624467, 2012;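 active = activation above the mean activation of all test compounds in the run plus 3 SD, cut at about 38% in these data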
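Repeats: no replicates (n 1) | Material: CHO-derived RD-HGA16 cells with stable Gα16 and human TAAR1 | Technique: Kinetic Fluo-8 calcium fluorescence | Schedule: 17-24 h seeding, 75 min 37 °C dye, 30 min RT | Evaluation: % activation from peak over basal fluorescence ratio, DMSO-to-PEA scaled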
M1 ag – human M1 muscarinic receptor agonists, primary screen, Fluo-8 calcium fluorescence, CHO-K1 cells, HTS | Muscarinic acetylcholine receptor M1 (Homo sapiens), P11229 | CHO-K1 hM1, agonist mode; 0% DMSO, 100% acetylcholine EC100 | activation, % at 3 µM | 360,000 compounds, 0.33% hits | AID 588814, 2011;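 active = activation above the run's mean compound activation plus 3 SD, cut at about 16% in these data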;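 note: peak over basal fluorescence ratio within a 140 s kinetic read after compound addition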
CHRM1 antagonist – human M1 muscarinic receptor antagonists, primary screen, CHO-K1 cells, Fluo-8 calcium fluorescence, 1536-well. Muscarinic acetylcholine receptor M1 (Homo sapiens), P11229. CHO-K1 hM1, ACh EC80 antagonist. inhibition, % at 3 µM. 360,000 compounds, 1.3% hits. AID 588852, 2011;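 active = percent inhibition above its own plate's cutoff, namely the mean of that plate's compound wells plus 3 SD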;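 note: peak over basal fluorescence ratio during 140 s after agonist addition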
nonsel antag count – nonselective antagonists in TAAR1 counter-screen cells, counter-screen for hTAAR1 antagonist project, cell-based, fluorescence, calcium; shares compounds with TAAR1 antag; inhibition, % at 3 µM; counterscreen cell line, antagonist mode; 2,400 compounds, 77% hits; in the data active = inhibition above about 22%;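 note: CHO-Ga16 host cells stimulated with ATP at an EC80 level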
TAAR1 antag conf – human TAAR1 antagonists, retest of hits, confirmation, cell-based, fluorescence; shares compounds with TAAR1 antag; TAAR1-expressing cells, fluorescence antagonist read-out; inhibition, % at 3 µM; 2,400 compounds, 40% hits; AID 651785, 2012; in the data active = inhibition above about 49%;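 note: CHO-Ga16 host cells challenged with agonist PEA near its EC80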
Ga16 nonsel ag – calcium activation in Ga16-expressing cells, counter-screen for TAAR1 antagonist project, cell-based, fluorescence; activation, % at 3 µM; 2,400 compounds, 18% hits; shares compounds with TAAR1 antag; agonist counterscreen; in the data active = activation above about 12%
TAAR1 ag count – TAAR1 activation by candidate antagonists – cell-based, fluorescence, counter-screen for TAAR1 antagonist project; shares compounds with TAAR1 antag; hTAAR1 cell line, agonist mode; activation, % at 3 µM; 2,400 compounds, 2% hits; in the data active = activation above about 37%;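 note: CHO cells stably expressing TAAR1 with calcium dye readout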
Hits are given with their value.

`Cc1nnc(SCC(=O)Nc2nsc(-c3ccc(C(C)(C)C)cc3)n2)s1` gave M1 PAM inactive, TAAR1 antag 58.6, TAAR1 agonist inactive, M1 ag inactive, CHRM1 antagonist inactive, nonsel antag count 31.7, TAAR1 antag conf inactive, Ga16 nonsel ag inactive and TAAR1 ag count inactive.
For COc1ccc(C2C(C(=O)c3cccs3)=C(O)C(=O)N2c2nnc(C)s2)cc1OC (stereo unspecified) the results were M1 PAM inactive, M1 ag inactive and CHRM1 antagonist inactive.
Cc1cccc(-c2noc(-c3ccccc3C(=O)NCc3ccco3)n2)c1 was read as M1 PAM inactive, TAAR1 antag 52, TAAR1 agonist inactive, M1 ag inactive, CHRM1 antagonist inactive, nonsel antag count 26, TAAR1 antag conf inactive, Ga16 nonsel ag inactive and TAAR1 ag count inactive.
`CN(C)c1ccc(C(C(=O)NCC2CCCO2)N(Cc2ccco2)C(=O)c2snc(C(N)=O)c2N)cc1` (stereo unspecified) gave M1 PAM inactive, TAAR1 antag 67, TAAR1 agonist inactive, M1 ag inactive, CHRM1 antagonist inactive, nonsel antag count 34, TAAR1 antag conf 52, Ga16 nonsel ag inactive and TAAR1 ag count inactive.
For O=C(c1cnn2c(C(F)(F)F)cc(-c3cccs3)nc12)N1CCN(Cc2ccccc2)CC1 the results were M1 PAM inactive, TAAR1 antag 59, TAAR1 agonist inactive, M1 ag inactive, CHRM1 antagonist inactive, nonsel antag count inactive, TAAR1 antag conf inactive, Ga16 nonsel ag inactive and TAAR1 ag count inactive.
For N#C/C(=C/c1ccc(N2CCOCC2)o1)C(=O)NC1CCCCC1 the results were M1 PAM inactive, TAAR1 antag inactive, TAAR1 agonist inactive, M1 ag inactive and CHRM1 antagonist inactive.
`O=C1NC(=S)SC1=Cc1ccccc1Cl` gave M1 PAM inactive, TAAR1 antag inactive, TAAR1 agonist inactive, M1 ag inactive and CHRM1 antagonist inactive.
Screening Cc1cc(NC(=O)Cc2cn(Cc3ccccc3)c3ccccc23)ccc1Oc1cccnc1 returned TAAR1 antag inactive and TAAR1 agonist inactive.
Screening COc1ccc(C(=O)Nc2cccc(/C(C)=N/NC(=O)c3ccc([N+](=O)[O-])c(C)c3)c2)cc1OC returned M1 PAM inactive, TAAR1 antag 60.5, TAAR1 agonist inactive, M1 ag inactive, CHRM1 antagonist inactive, nonsel antag count 44.1, TAAR1 antag conf 66.4, Ga16 nonsel ag 11.6 and TAAR1 ag count inactive.
`Nc1[nH]c(C(=O)c2ccccc2)c(-c2ccc3ccccc3c2)c1C(=O)NCc1ccc(-c2ccccc2)cc1` gave TAAR1 antag inactive and TAAR1 agonist inactive.
For COc1ccc(S(=O)(=O)N2CCN(C(=O)c3cc(-c4ccccc4OC)n[nH]3)CC2)cc1 the results were M1 PAM inactive, TAAR1 antag 75.7, TAAR1 agonist inactive, M1 ag inactive, CHRM1 antagonist inactive, nonsel antag count 24.7, TAAR1 antag conf inactive, Ga16 nonsel ag inactive and TAAR1 ag count inactive.
Screening Cc1ccc(C)c(S(=O)(=O)N2CCN(c3nc(-c4cccnc4)nc4ccccc34)CC2)c1 returned M1 PAM inactive, TAAR1 antag 60.6, TAAR1 agonist inactive, M1 ag inactive, CHRM1 antagonist 27.5, nonsel antag count inactive, TAAR1 antag conf inactive, Ga16 nonsel ag inactive and TAAR1 ag count inactive.
`COc1ccc(OCCSc2nc3ccccc3n2CC(=O)O)cc1` gave M1 PAM inactive, TAAR1 antag inactive, TAAR1 agonist inactive, M1 ag inactive and CHRM1 antagonist inactive.
COc1ccc(Cl)c(-c2cc(C(=O)NCc3ccc(C(F)(F)F)cc3)[nH]n2)c1 was read as M1 PAM inactive, TAAR1 antag 63, TAAR1 agonist inactive, M1 ag inactive, CHRM1 antagonist inactive, nonsel antag count 32, TAAR1 antag conf inactive, Ga16 nonsel ag 19 and TAAR1 ag count inactive.
For N#Cc1nc(COc2ccc(Cl)cc2)oc1NCc1ccc2c(c1)OCO2 the results were M1 PAM inactive, TAAR1 antag 50.0, TAAR1 agonist inactive, M1 ag inactive, CHRM1 antagonist inactive, nonsel antag count 22.1, TAAR1 antag conf inactive, Ga16 nonsel ag inactive and TAAR1 ag count inactive.
`COC(=O)[C@]12C[C@H](CC(=O)N3CCN(C(=O)C4CC4)CC3)C(=O)N(Cc3ccc4c(c3)OCO4)C1=C[C@H](COCc1ccccc1)O[C@@H]2C` gave TAAR1 antag inactive and TAAR1 agonist inactive.
For COc1ccc(CN(C)C(=O)c2cc(-c3ccc(OC)c(OC)c3)nc3ccccc23)c(OC)c1 the results were M1 PAM inactive, TAAR1 antag 80, TAAR1 agonist inactive, M1 ag inactive, CHRM1 antagonist 29, nonsel antag count 26, TAAR1 antag conf 49, Ga16 nonsel ag inactive and TAAR1 ag count inactive.
`CCOC(=O)N1CCN(C(=O)C[C@H]2C[C@@]3(C(=O)OC)C(=C[C@H](C(C)(C)C)O[C@@H]3C)N(CCC3=CCCCC3)C2=O)CC1` gave TAAR1 antag inactive and TAAR1 agonist inactive.
For CSc1nc(N)nc2c1ncn2CC(=O)N1CCN(Cc2c(C)cc(C)cc2C)CC1 the results were M1 PAM inactive, TAAR1 antag inactive, TAAR1 agonist inactive, M1 ag inactive and CHRM1 antagonist inactive.
COc1ccc(OC)c(-c2cc(C3CCN(c4ncccc4[N+](=O)[O-])CC3)[nH]n2)c1 was read as M1 PAM inactive, TAAR1 antag inactive, TAAR1 agonist inactive, M1 ag inactive and CHRM1 antagonist inactive.
